pIC50: −log10 of the molar value.
How the values were obtained:
Plasmodium falciparum [1] = test: Antimalarial activity after 48 hrs against chloroquine-sensitive Plasmodium falciparum 3D7 by [3H]hypoxanthine uptake; type: functional, organism-based
Summary of the method: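 Asynchronous culture (65-75% rings, 0.5% parasitemia, 2.5% final hematocrit) in RPMI 1640 with 0.5% Albumax II, 0.2% glucose, 0.03% L-glutamine and 5 µM hypoxanthine. Triplicate wells with a 3-fold series of 10.0–0.0412 µg/mL; final DMSO ≤0.01%. 37 °C, 5% CO2: 24 h, then 0.2 µCi/well [3H]hypoxanthine for a further 24 h. Frozen, harvested, scintillation-counted. IC50 from curve fit; mean of 2–3 experiments.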

KB = test: Cytotoxicity against human KB cells after 48 hrs by alamar blue assay; type: cell-based
[2] = Resistant index, ratio of IC50 for chloroquine-resistant Plasmodium falciparum K1 to IC50 for chloroquine-sensitive Plasmodium falciparum 3D7; type: functional
Summary of the method: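 IC50 against K1 divided by IC50 against 3D7 (drug-sensitive NF54 clone). Both from [3H]-hypoxanthine incorporation over 48 h: asynchronous cultures at 0.5% parasitemia, 2.5% hematocrit, 3-fold dilutions 10.0–0.0412 µg/mL in triplicate. Label added at 24 h. Means of 2–3 independent experiments.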

[3] = Selectivity index, ratio of IC50 for human KB cells to IC50 for chloroquine-sensitive Plasmodium falciparum 3D7; type: toxicity, cell-based; details: read-out: Ratio IC50
Summary of the method: (§1)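 KB IC50 divided by the parasite IC50 (K1 or 3D7). KB cells seeded at 4×10^4 cells/mL in RPMI 1640 with 10% heat-inactivated FCS and grown 24 h. Triplicate dilution series then added for 72 h. AlamarBlue for 2–4 h, fluorescence ex 530/em 585 nm, IC50 by curve fit. Podophyllotoxin as positive control.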

[4] = Selectivity index, ratio of IC50 for human KB cells to IC50 for chloroquine-resistant Plasmodium falciparum K1; type: toxicity, cell-based; details: read-out: Ratio IC50; summary of the method: as §1
Plasmodium falciparum [5] = test: Antimalarial activity after 48 hrs against chloroquine-resistant Plasmodium falciparum K1 by [3H]hypoxanthine uptake; type: functional, organism-based
Summary of the method: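 Asynchronous P. falciparum K1 culture (65-75% ring stage, 0.5% parasitemia; chloroquine, pyrimethamine, cycloguanil resistant) at 2.5% hematocrit in RPMI 1640 with 0.5% Albumax II, glucose, L-glutamine, 5 µM hypoxanthine. Triplicate 3-fold dilutions 10.0–0.0412 µg/mL, DMSO ≤0.01% final, 37 °C, 5% CO2. [3H]-hypoxanthine (0.2 µCi/well) added at 24 h, incorporation counted after further 24 h. IC50 by curve fit, 2–3 experiments.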

Compound | pIC50 (Plasmodium falciparum [1]) | pIC50 (KB) | Ratio IC50 [2] | selectivity ratio [3] | selectivity ratio [4] | pIC50 (Plasmodium falciparum [5])
N#Cc1c(-c2ccccc2)[n+]([O-])c2ccccc2[n+]1[O-] | 5.63 |  |  |  |  | 
N#Cc1c(-c2ccccc2)[n+]([O-])c2ccc(F)cc2[n+]1[O-] | < 5.00 |  |  |  |  | 
COC(=O)c1ccc(-c2c(C#N)[n+]([O-])c3ccccc3[n+]2[O-])cc1 | 5.18 |  |  |  |  | 
N#Cc1c(-c2ccc(OC(F)(F)F)cc2)[n+]([O-])c2ccc(C(F)(F)F)cc2[n+]1[O-] | 5.71 | 4.87 | 0.28 | 6.97 | 24.4 | 6.26
Cc1ccc2c(c1)[n+]([O-])c(C#N)c(-c1ccc(OC(F)(F)F)cc1)[n+]2[O-] | 6.12 | 5.09 | 0.51 | 10.8 | 21.4 | 6.42
N#Cc1c(-c2ccc(F)cc2)[n+]([O-])c2cc(Cl)c(Cl)cc2[n+]1[O-] | < 5.00 |  |  |  |  | 
Cc1cc2c(cc1C)[n+]([O-])c(-c1ccc(OC(F)(F)F)cc1)c(C#N)[n+]2[O-] | < 5.30 |  |  |  |  | 
O=C(O)c1c(-c2ccc(Cl)cc2)[n+]([O-])c2ccccc2[n+]1[O-] | < 5.00 |  |  |  |  | 
CCOC(=O)c1c(-c2ccccc2)[n+]([O-])c2cc(F)c(F)cc2[n+]1[O-] | < 5.00 |  |  |  |  | 
Cc1ccc(-c2c(C#N)[n+]([O-])c3cc(Cl)ccc3[n+]2[O-])cc1 | < 5.00 |  |  |  |  | 
COc1ccc(-c2c(C#N)[n+]([O-])c3cc(F)ccc3[n+]2[O-])cc1 | < 4.70 |  |  |  |  | 
N#Cc1c(-c2ccccc2)[n+]([O-])c2ccc(C(F)(F)F)cc2[n+]1[O-] | 6.48 | 5.55 | 0.55 | 8.55 | 15.7 | 6.74
N#Cc1c(-c2ccc(Cl)cc2)[n+]([O-])c2ccc(Cl)cc2[n+]1[O-] | < 5.30 |  |  |  |  | 
N#Cc1c(-c2ccc(F)cc2)[n+]([O-])c2ccc(C(F)(F)F)cc2[n+]1[O-] | 6.18 | 5.55 | 0.79 | 4.32 | 5.48 | 6.28
N#Cc1c(-c2ccc(OC(F)(F)F)cc2)[n+]([O-])c2ccccc2[n+]1[O-] | 5.90 | 5.56 | 0.21 | 2.17 | 10.3 | 6.57
COc1ccc(-c2c(C#N)[n+]([O-])c3cc(C(F)(F)F)ccc3[n+]2[O-])cc1 | 5.61 |  |  |  |  | 
Cc1cc2c(cc1C)[n+]([O-])c(-c1ccc(F)cc1)c(C#N)[n+]2[O-] | 5.90 | 4.72 | 0.73 | 14.9 | 20.4 | 6.03
COC(=O)c1ccc(-c2c(C#N)[n+]([O-])c3cc(Cl)ccc3[n+]2[O-])cc1 | < 4.70 |  |  |  |  | 
Cc1ccc(-c2c(C(=O)O)[n+]([O-])c3ccccc3[n+]2[O-])cc1 | < 5.00 |  |  |  |  | 
COc1ccc(-c2c(C#N)[n+]([O-])c3ccccc3[n+]2[O-])cc1 | 5.50 |  |  |  |  | 

Compound | pIC50 (Plasmodium falciparum [1]) | pIC50 (KB) | Ratio IC50 [2] | selectivity ratio [3] | selectivity ratio [4] | pIC50 (Plasmodium falciparum [5])
N#Cc1c(-c2ccc(Cl)cc2)[n+]([O-])c2ccc(C(F)(F)F)cc2[n+]1[O-] | 5.81 | 5.56 | 1.13 | 1.77 | 1.56 | 5.75
COc1ccc(-c2c(C#N)[n+]([O-])c3cc(OC)ccc3[n+]2[O-])cc1 | 5.64 |  |  |  |  | 
COc1ccc2c(c1)[n+]([O-])c(C#N)c(-c1ccc(C)cc1)[n+]2[O-] | 6.09 | 4.77 | 2.83 | 20.9 | 7.39 | 5.64
N#Cc1c(-c2ccc(OC(F)(F)F)cc2)[n+]([O-])c2cc(Cl)c(Cl)cc2[n+]1[O-] | < 5.00 |  |  |  |  | 
N#Cc1c(-c2ccc(F)cc2)[n+]([O-])c2ccc(F)cc2[n+]1[O-] | 5.24 |  |  |  |  | 
Cc1ccc2c(c1)[n+]([O-])c(C#N)c(-c1ccccc1)[n+]2[O-] | 5.81 | 4.93 | 0.48 | 7.52 | 15.8 | 6.13
COc1ccc(-c2c(C#N)[n+]([O-])c3cc(C)ccc3[n+]2[O-])cc1 | 5.56 |  |  |  |  | 
CCOC(=O)c1c(-c2ccccc2)[n+]([O-])c2cc(Cl)c(Cl)cc2[n+]1[O-] | < 5.15 |  |  |  |  | 
CCOC(=O)c1c(-c2ccccc2)[n+]([O-])c2ccc(OC)cc2[n+]1[O-] | < 5.00 |  |  |  |  | 
COC(=O)c1ccc(-c2c(C#N)[n+]([O-])c3cc(OC)ccc3[n+]2[O-])cc1 | 5.50 |  |  |  |  | 
COc1ccc2c(c1)[n+]([O-])c(C#N)c(-c1ccc(F)cc1)[n+]2[O-] | 6.06 | 4.73 | 0.42 | 21.3 | 50.9 | 6.44
Cc1ccc(-c2c(C#N)[n+]([O-])c3cc(C)ccc3[n+]2[O-])cc1 | 5.89 | 4.60 | 0.73 | 19.2 | 26.2 | 6.02
COc1ccc2c(c1)[n+]([O-])c(C#N)c(-c1ccccc1)[n+]2[O-] | 5.83 | 4.98 | 0.49 | 7.12 | 14.5 | 6.14
CCOC(=O)c1c(-c2ccccc2)[n+]([O-])c2ccc(Cl)cc2[n+]1[O-] | 5.49 |  |  |  |  | 
CCOC(=O)c1c(-c2ccccc2)[n+]([O-])c2ccccc2[n+]1[O-] | < 5.00 |  |  |  |  | 
COc1ccc(-c2c(C#N)[n+]([O-])c3cc(Cl)ccc3[n+]2[O-])cc1 | < 5.00 |  |  |  |  | 
N#Cc1c(-c2ccc(F)cc2)[n+]([O-])c2ccccc2[n+]1[O-] | 5.41 |  |  |  |  | 
COc1ccc2c(c1)[n+]([O-])c(C#N)c(-c1ccc(Cl)cc1)[n+]2[O-] | 6.14 | 4.76 | 0.64 | 24 | 37.5 | 6.33
CCOC(=O)c1c(-c2ccccc2)[n+]([O-])c2cc(C)c(C)cc2[n+]1[O-] | 5.93 | < 4.22 |  | > 50 |  | < 5.00
Cc1ccc2c(c1)[n+]([O-])c(C#N)c(-c1ccc(F)cc1)[n+]2[O-] | 6.06 | 4.95 | 0.42 | 12.7 | 30.4 | 6.43

Compound | pIC50 (Plasmodium falciparum [1]) | pIC50 (KB) | Ratio IC50 [2] | selectivity ratio [3] | selectivity ratio [4] | pIC50 (Plasmodium falciparum [5])
Cc1ccc(-c2c(C#N)[n+]([O-])c3cc(F)ccc3[n+]2[O-])cc1 | < 5.00 |  |  |  |  | 
Cc1ccc2c(c1)[n+]([O-])c(C#N)c(-c1ccc(Cl)cc1)[n+]2[O-] | 6.32 | 5.03 | 0.39 | 19.3 | 49.5 | 6.72
CCN(CC)CCCC(C)Nc1ccnc2cc(Cl)ccc12 (stereo not given) [CHLOROQUINE] |  | 3.96 |  |  |  | 
COc1ccc(-c2c(C#N)[n+]([O-])c3cc(C)c(C)cc3[n+]2[O-])cc1 | 5.52 |  |  |  |  | 
COC(=O)c1ccc(-c2c(C#N)[n+]([O-])c3cc(C(F)(F)F)ccc3[n+]2[O-])cc1 | 5.69 |  |  |  |  | 
CCOC(=O)c1c(-c2ccccc2)[n+]([O-])c2ccc(C)cc2[n+]1[O-] | < 5.00 |  |  |  |  | 
COC(=O)c1ccc(-c2c(C#N)[n+]([O-])c3cc(F)ccc3[n+]2[O-])cc1 | < 4.70 |  |  |  |  | 
COc1ccc(-c2c(C#N)[n+]([O-])c3cc(Cl)c(Cl)cc3[n+]2[O-])cc1 | < 4.70 |  |  |  |  | 
N#Cc1c(-c2ccc(Cl)cc2)[n+]([O-])c2ccc(F)cc2[n+]1[O-] | 5.38 |  |  |  |  | 
N#Cc1c(-c2ccccc2)[n+]([O-])c2ccc(Cl)cc2[n+]1[O-] | < 5.30 |  |  |  |  | 
N#Cc1c(-c2ccc(OC(F)(F)F)cc2)[n+]([O-])c2ccc(Cl)cc2[n+]1[O-] | 6.15 | 5.63 | 1.31 | 3.31 | 2.53 | 6.03
N#Cc1c(-c2ccc(Cl)cc2)[n+]([O-])c2ccccc2[n+]1[O-] | 6.00 | 5.01 | 0.41 | 9.63 | 23.6 | 6.39
N#Cc1c(-c2ccc(OC(F)(F)F)cc2)[n+]([O-])c2ccc(F)cc2[n+]1[O-] | 5.77 | 5.58 |  | 1.54 |  | < 5.10
COC(=O)c1ccc(-c2c(C#N)[n+]([O-])c3cc(C)ccc3[n+]2[O-])cc1 | 5.67 |  |  |  |  | 
CCOC(=O)c1c(-c2ccc(C)cc2)[n+]([O-])c2ccccc2[n+]1[O-] | < 5.00 |  |  |  |  | 
CCOC(=O)c1c(-c2ccc(Cl)cc2)[n+]([O-])c2ccccc2[n+]1[O-] | < 5.00 |  |  |  |  | 
COc1cc([C@@H]2c3cc4c(cc3[C@H](O)[C@H]3COC(=O)[C@H]23)OCO4)cc(OC)c1OC [PODOFILOX] |  | 8.52 |  |  |  | 
N#Cc1c(-c2ccc(F)cc2)[n+]([O-])c2ccc(Cl)cc2[n+]1[O-] | 5.23 |  |  |  |  | 
Cc1ccc(-c2c(C#N)[n+]([O-])c3ccccc3[n+]2[O-])cc1 | 5.46 |  |  |  |  | 

From ChEMBL document CHEMBL1140972, “Synthesis and structure-activity relationship of 3-phenylquinoxaline 1,4-di-N-oxide derivatives as antimalarial agents” (Eur J Med Chem, 2008)
